Experimental data of several laboratories.
Compare with care: the assays were run in different laboratories.
Target: Calcium/calmodulin-dependent protein kinase type II subunit alpha (CAMK2A, Homo sapiens, UniProt Q9UQM7)

| SMILES | test | setting | remaining binding [%] |
| --- | --- | --- | --- |
| c1cnn2ncc(-c3ccnc(N4CCC45COC5)n3)c2c1 | binding | 1 µM | 76 |
| O=C(N1CCS(=O)(=O)CC1)N1C[C@H](c2ccc(OC(F)(F)F)cc2)C[C@H](c2nc(C3CC3)no2)C1 | cell-free assay, competition with immobilised ligand | 1 µM | 100 |
| O=C(c1ccc(Nc2nccc(-c3cc4ccccc4s3)n2)cc1)N1CCC(N2CCCC2)CC1 | binding, competition with immobilised ligand | 1 µM | 95 |
| CN(C(=O)c1ccccc1)c1cc(N(C)c2ccc3c(c2)CCc2ccc(C(=O)NCCN4CCOCC4)cc2C3=O)ccc1F | cell-free assay, competition with immobilised ligand | 1 µM | 86 |
| N[C@H]1CCN(c2nccc(-c3cnn4ncccc34)n2)C1 | binding | 1 µM | 100 |
| CCOC(=O)c1cc2cc(-c3cc(C(=O)NCc4ccc(C(=O)O)cc4)nn3C)ccc2[nH]1 | cell-free assay, competition with immobilised ligand | 0.1 µM | 76 |
| COc1ncc2cc3ccccc3nc2c1C#N | cell-free assay, competition with immobilised ligand | 5 µM | 95 |
| CNC(=O)[C@@H]1CC[C@@H](n2c(-c3ccc4cnccc4c3)nc3ccc(C(=O)NCc4cccc(C(N)=O)c4)cc32)C1 | binding, competition with immobilised ligand | 1 µM | 100 |
| CN(C)c1nccc(-c2cnn3ncccc23)n1 | binding | 1 µM | 62 |
| O=C(Nc1c[nH]nc1C(=O)NC1CCNCC1)c1cc(F)cc(F)c1 | binding, competition with immobilised ligand | 1 µM | 100 |
| Cn1nc(C(=O)NCc2ccc(C(=O)O)cc2)cc1-c1ccc2[nH]ccc2c1 | cell-free assay, competition with immobilised ligand | 0.1 µM | 79 |
| FC(F)(F)Oc1cccc(-c2cnc3ccc(-c4ccncc4)nn23)c1 | cell-free assay, competition with immobilised ligand | 5 µM | 14 |
| O=C(NC[C@@H]1[C@H]2CN(C(=O)OCc3cc(C(F)(F)F)cc(C(F)(F)F)c3)C[C@@H]12)c1ccc2[nH]nnc2c1 | cell-free assay, competition with immobilised ligand | 1 µM | 91 |
| CN(C)c1nccc(-c2cnc3ncccn23)n1 | binding | 1 µM | 92 |
| C=CC(=O)N1CCC(C(=O)NCC(=O)N2CCN(c3nc(-c4cnc(N)nc4C(F)F)nc(N4CCOCC4)n3)CC2)CC1 | binding, competition with immobilised ligand | 1 µM | 96 |
| C[C@@H](c1ccc(-n2cnc3c(N)ncnc32)cc1)N1CCc2nn(C)c(Cc3ccccc3)c2C1=O | binding, competition with immobilised ligand | 0.1 µM | 91 |
| O=C(NCCCN1CCOCC1)c1ccc(Nc2ncc(Cl)c(-c3ccc(Cl)s3)n2)cc1 | binding, competition with immobilised ligand | 1 µM | 91 |
| Cc1cnn2ncc(-c3ccnc(N(C)C)n3)c2c1 | binding | 1 µM | 86 |
| CS(=O)(=O)NCC[C@H](NC(=O)c1cncc2c1cnn2-c1ccc(F)cc1)c1ccnc(S(C)(=O)=O)c1 | cell-free assay, competition with immobilised ligand | 1 µM | 100 |
| O=C(NCCCN1CCOCC1)c1ccc(Nc2nccc(-c3cc4ccccc4s3)n2)cc1 | binding, competition with immobilised ligand | 1 µM | 68 |
| N#CC1(c2ccccn2)CCN(Cc2cc(C(=O)N3CCCC3)c(=O)n3ccccc23)CC1 | cell-free assay, competition with immobilised ligand | 1 µM | 84 |
| C[C@H]1CCN(c2nccc(-c3cnn4ncccc34)n2)C1 | binding | 1 µM | 91 |
